Consider 37 compounds from ChEMBL document CHEMBL1128194, “A new series of pyridinone derivatives as potent non-nucleoside human immunodeficiency virus type 1 specific reverse transcriptase inhibitors” (J Med Chem, 1995).

For assay [1], the system named is Human immunodeficiency virus 1. Nature of the assay: Inhibition of wild type HIV-1-IIIB strain replication in CEM-SS cells. Type of assay: functional, organism-based. Particulars: Human immunodeficiency virus 1, CEM-SS. A digest of the protocol:
(§1)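 Cells were infected with 100 TCID50 for 30 min and washed twice to remove unbound virus. They were then cultured 5 days with a range of compound concentrations. Virus production was quantified as particle-associated RT activity in the supernatant. IC50 was derived from a computer-generated median-effect plot of dose–effect data.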

For assay [2], the system named is CEM-SS. Nature of the assay: Cytotoxicity against wild type HIV-1-IIIB strain infected CEMSS cells. Type of assay: functional. Particulars: Homo sapiens. A digest of the protocol:
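Uninfected cells were incubated with compound for 5 days. Viability was read by MTT reduction to formazan at OD540. CC50 is the concentration that halves OD540, taken from a median-effect computer analysis.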

For assay [3], the target named is Human immunodeficiency virus type 1 reverse transcriptase (Human immunodeficiency virus 1, UniProt Q72547). Nature of the assay: Inhibition of HIV-1 reverse transcriptase (RT). A digest of the protocol: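 Recombinant HIV-1 RT (20–50 nM) was expressed in yeast. Assays ran 10 min at 37 °C in 50 mM Tris-HCl pH 8.0 with 5 mM MgCl2, 4 mM DTT, 80 mM KCl and BSA. Template-primer was poly(C)-oligo(dG) (5:1, 0.48 A260/mL), with 2 μM dGTP plus [3H]dGTP. Product was precipitated with cold TCA/pyrophosphate, filtered and scintillation counted. Compounds were in DMSO, with matched DMSO controls.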

Assay [4] concerns CEM-SS. Nature of the assay: The compound was tested for inhibition of nevirapine HIV-1 resistant strain. In kind it is functional, cell-based. Particulars: Homo sapiens. The gist of the method:
(§2)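 Cells infected with 100 TCID50 virus for 30 min. Unbound virus removed by two washes, then cells cultured 5 days with a range of compound concentrations. Virus production read as particle-associated RT activity in the culture supernatant. IC50 taken from a computer-generated median effect plot of the dose–effect data.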

Assay [5] concerns CEM-SS. Nature of the assay: The compound was tested for cytotoxicity against nevirapine HIV-1 resistant strain infected CEMSS cells. Particulars: Homo sapiens. Type of assay: functional.
Assay [6] can be described thus: Specific index of IC50 and CC50 on HIV-1 Nevirapine resistant strain. In kind it is functional.
Assay [7] deals with CEM-SS. Nature of the assay: Specific index of IC50 and CC50 on HIV-1 IIIB wild type. Type of assay: functional.
Assay [8] deals with CEM-SS. Nature of the assay: The compound was tested for inhibition of Nevirapine resistant HIV-1 (N119) cells. In kind it is functional, cell-based. Particulars: Homo sapiens. A digest of the protocol:
as §2

The test system of assay [9] is CEM-SS. Nature of the assay: The compound was tested for inhibition of wild type HIV-1-IIIB strain. In kind it is functional, cell-based. Particulars: Homo sapiens. A digest of the protocol:
as §1

SMILES strings stand for the structures.

In turn, `Cc1cnc(O)c([N+](=O)[O-])c1Sc1ccccc1` registered an IC50 in [1] greater than 10 µM. The same compound gave a CC50 in assay [2] greater than 10 µM.

As for `Cc1cn([C@H]2C[C@H](N=[N+]=[N-])[C@@H](CO)O2)c(=O)[nH]c1=O` [ZIDOVUDINE], the CC50 in assay [2] is greater than 100 µM.

Take `Cc1c(Sc2ccccc2)n(COCc2ccccc2)c(=O)[nH]c1=O`: the IC50 in [3] came to 0.4 µM.

Consider `Cc1cccc(Sc2c(C)cnc(O)c2N)c1`, for which the values for the IC50 in assay [4] and in assay [1] were 41.5 µM and 1.4 µM, respectively. Besides, the CC50 in assay [5] and in assay [2] was 78 µM in each case. The Specific index in assay [6] was greater than 1; in assay [7], greater than 55.

Regarding `Cc1cc(C)cc(Sc2c(C)cnc(O)c2N)c1`, the IC50 in assay [4] was greater than 10 µM; in assay [1], 0.01 µM; in assay [3], 0.1 µM. Also, the CC50 in [2] was greater than 10 µM. The Specific index in [7] is greater than 1000.

As for `Cc1cnc(O)c([N+](=O)[O-])c1Sc1nc2ccccc2[nH]1`, inhibition in assay [1] was half-maximal at 43.5 µM (IC50). In addition, the CC50 in assay [2] was found to be 54.5 µM. Further, the Specific index in [7] is given as greater than 1.

As for `Cc1cc(C)cc(Sc2c(C)cnc(O)c2NC(=O)Cc2ccccc2)c1`, the IC50 in [1] is greater than 10 µM. In addition, the half-maximal cytotoxic concentration (CC50) in assay [2] was greater than 10 µM.

Take `Cc1cnc(O)c([N+](=O)[O-])c1SC1=NCCS1`: in [1], half-maximal inhibition (IC50) was put at 17 µM. This compound also displayed a CC50 in assay [2] of 21.5 µM. The Specific index in [7] is greater than 1.

Regarding `CCc1cnc(O)c([N+](=O)[O-])c1Sc1cc(C)cc(C)c1`, the values for the IC50 in assay [4] and in [1] were 6.7 µM and roughly 0.09 µM, respectively. The CC50 in [2] is greater than 10 µM. The Specific index in assay [6] was greater than 1; in assay [7], greater than 111.

As for `CCc1c(C)nc(O)c([N+](=O)[O-])c1Sc1cc(C)cc(C)c1`, the IC50 in assay [4] is 0.26 µM; in assay [1] it was roughly 0.006 µM. The CC50 in [2] was greater than 10 µM. The Specific index in assay [6] is greater than 38; in assay [7] it was greater than 1666.

The compound `Cc1cc(O)nc(Sc2c(C)cnc(O)c2[N+](=O)[O-])n1` showed an IC50 in assay [1] greater than 100 µM. In addition, the CC50 in assay [2] is greater than 100 µM.

Turning to `Cc1cnc(O)c([N+](=O)[O-])c1Sc1ccccn1`, the IC50 in [1] stood at 18 µM. In [2], the CC50 came out at 28.5 µM. For the same compound, the Specific index in assay [7] is given as greater than 1.

Turning to `Cc1cc(C)nc(Sc2c(C)cnc(O)c2[N+](=O)[O-])n1`, in assay [1], the IC50 came to 17.5 µM. In [2], this compound registered a CC50 of 19.5 µM. Further, the Specific index in assay [7] is greater than 1.

In assay [3], `CCc1c(C)[nH]c(=O)c([N+](=O)[O-])c1Sc1cc(C)cc(C)c1` registered an IC50 of 0.03 µM.

Regarding `CCc1c(C)nc(O)c(N)c1Sc1cc(C)cc(C)c1`, the results for the IC50 in assay [4], in assay [1] and in assay [3] were 2.1 µM, 0.014 µM and 0.015 µM, respectively. For the same compound, in assay [2], the CC50 is greater than 10 µM. For the same compound, the Specific index in assay [6] was greater than 4; in assay [7] it was greater than 714.

On to `Cc1cccc(Sc2c(C)cnc(O)c2[N+](=O)[O-])c1`, for which the CC50 in [2] is greater than 10 µM. In assay [3], the IC50 was greater than 10 µM.

In assay [1], `Cc1cc(C)cc(Sc2c(C)cnc(O)c2NC=O)c1` displayed an IC50 of 6.6 µM. Also, the CC50 in [2] is greater than 100 µM. Moreover, the Specific index in [7] is on record as greater than 15.

Regarding `Cc1cnc(O)c([N+](=O)[O-])c1Sc1nc2ccccc2s1`, half-maximal inhibition in assay [1] (IC50) required 14.5 µM. The CC50 in [2] was determined as 13.5 µM.

As to `CCc1cnc(O)c(N)c1Sc1cc(C)cc(C)c1`, the IC50 in [4] stood at 6.7 µM; in [1], 0.01 µM. This compound also registered a CC50 in [2] greater than 10 µM. In addition, the Specific index in assay [6] is greater than 1; in [7], greater than 1000.

In turn, `Cc1cc(C)cc(Nc2c(C)cnc(O)c2[N+](=O)[O-])c1` displayed an IC50 in assay [1] of 45 µM. In assay [2], this compound displayed a CC50 greater than 100 µM. In assay [7], this compound returned a Specific index greater than 2.

As to `CCc1c(Sc2cc(C)cc(C)c2)cc(O)nc1C`, the IC50 in assay [1] was 0.5 µM; in assay [3], 0.4 µM. Moreover, the CC50 in assay [2] was greater than 10 µM. The compound also yielded a Specific index in assay [7] greater than 20.

For the compound `CCOC(=O)c1c(O)nc(C)c(CC)c1Sc1cc(C)cc(C)c1`, the IC50 came to 2.2 µM in assay [4] and 0.003 µM in [1]. In assay [2], this compound yielded a CC50 greater than 10 µM. Also, the Specific index in assay [6] is greater than 4.5; in assay [7], greater than 3333.

As to `CCC(=O)Nc1c(O)ncc(C)c1Sc1cc(C)cc(C)c1`, the results for the IC50 in assay [1] and in assay [3] were 41.4 µM and greater than 4 µM, respectively. Further, in assay [2], the CC50 is greater than 100 µM. For the same compound, in assay [7], the Specific index is reported as greater than 2.

Take `Cc1cccc(Sc2c(C)c[nH]c(=O)c2N)c1`: in assay [3], the IC50 was greater than 4 µM.

Regarding `Cc1cc(C)cc(Sc2c(N)c(O)nc3ccccc23)c1`, the results for the half-maximal inhibitory concentration (IC50) in assay [4] and in [1] were 6.6 µM and 0.25 µM, respectively. The values for the CC50 in [5] and in assay [2] were 8.2 µM and greater than 9 µM, respectively. The Specific index is greater than 1.5 in assay [6] and greater than 36 in [7].

For `CCOC(=O)c1c(Sc2cc(C)cc(C)c2)c(CC)c(C)[nH]c1=O`, in [3], the IC50 amounted to 0.6 µM.

On to `CC(=O)Nc1c(O)ncc(C)c1Sc1cc(C)cc(C)c1`, for which the IC50 in assay [4] is greater than 100 µM; in [1], 0.067 µM; in assay [3] it was greater than 4 µM. In addition, in [2], the CC50 was greater than 100 µM. The Specific index in [7] is recorded as greater than 1492.

Compound `CCOC(=O)Nc1c(O)ncc(C)c1Sc1cc(C)cc(C)c1` registered an IC50 in assay [1] of 7.5 µM. Moreover, the CC50 in assay [2] was greater than 100 µM. In addition, in assay [7], the Specific index is greater than 13.

On to `Cc1cnc(O)c(N)c1Sc1nc2ccccc2o1`, for which 8 µM corresponded to half-maximal inhibition in assay [1] (IC50). Also, in assay [2], the CC50 stood at 7.5 µM.

With `Cc1cc(C)cc(Sc2c(C)cnc(O)c2[N+](=O)[O-])c1`, the IC50 in assay [8] is greater than 10 µM; in assay [1], 0.12 µM; in [3], greater than 10 µM. In addition, the CC50 in [2] is greater than 10 µM. Moreover, the Specific index in [7] was greater than 83.

As to `CC(C)=CCN1Cc2cc(Cl)cc3[nH]c(=S)n(c23)C[C@@H]1C`, the IC50 in [1] is greater than 10 µM. This compound showed a CC50 in [2] greater than 10 µM.

Regarding `Cc1cnc(O)c([N+](=O)[O-])c1Sc1nc2ccccc2o1`, inhibition in assay [1] was half-maximal at 5.5 µM (IC50). Also, in assay [2], half-maximal cytotoxicity (CC50) was put at 16 µM. In assay [7], the Specific index is on record as greater than 2.

Consider `CCCCCCC(=O)Nc1c(O)ncc(C)c1Sc1cc(C)cc(C)c1`, for which, in [9], the IC50 is greater than 10 µM. Further, the CC50 in assay [2] was greater than 10 µM.

In turn, `Cc1c(Sc2ccccc2)n(COCCO)c(=O)[nH]c1=O` [HEPT] came in with an IC50 in [3] greater than 6 µM.

In the case of `CCc1c(C)nc(O)c(NC(C)=O)c1Sc1cc(C)cc(C)c1`, the IC50 in [4] was 4.3 µM; in assay [1], 0.05 µM. In addition, the CC50 in [5] was greater than 100 µM; in [2] it was 80 µM. For the same compound, the Specific index was greater than 23 in assay [6] and 1600 in [7].

`Cc1cnc(O)c([N+](=O)[O-])c1Sc1nccn1C` came in with an IC50 in assay [1] of 56 µM. The CC50 in assay [2] was determined as 68.5 µM. Further, in assay [7], the Specific index is reported as greater than 1.

Consider `Cc1cc(C)cc(Sc2c([N+](=O)[O-])c(O)nc3ccccc23)c1`, for which the IC50 in assay [4] was greater than 10 µM; in [1] it was 3.8 µM. This compound also showed a CC50 in assay [2] greater than 100 µM. The Specific index in assay [7] is greater than 26.
